Active and inactive are the calls of the source. The rule behind the calls is not given here.

One experiment relates to NCI-H187. Nature of the experiment: Cytotoxicity against human NCI-H187 cells by resazurin microplate assay. Type of experiment: functional, cell-based. In outline:
(§1)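 Resazurin microplate assay on human cancer lines: KB (oral epidermoid carcinoma), MCF-7 (breast cancer) and NCI-H187 (small-cell lung cancer). IC50 values were read from the assay, with doxorubicin hydrochloride as the reference standard.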
(In general: Resazurin is reduced to fluorescent resorufin, in cell work by metabolically active cells.)

Experiment [1] relates to KB. Nature of the experiment: Cytotoxicity against human KB cells by resazurin microplate assay. In kind it is functional, cell-based. In outline:
as §1

Experiment [2] deals with MCF7. Nature of the experiment: Cytotoxicity against human MCF7 cells by resazurin microplate assay. In kind it is functional, cell-based. In outline:
as §1

For the next experiment, the system named is Plasmodium falciparum. The experiment is described as follows: Antimalarial activity against multidrug-resistant Plasmodium falciparum K1 by microculture radioisotope technique. In kind it is functional, organism-based.
In experiment [3] the test system is Mycobacterium tuberculosis. Nature of the experiment: Antimycobacterial activity against Mycobacterium tuberculosis H37Ra by GFPMA assay. In kind it is functional, organism-based.
Experiment [4] has as its system MCF7. Nature of the experiment: Cytotoxicity against human MCF7 cells at 50 ug/ml by resazurin microplate assay. In kind it is functional, cell-based. In outline: (§2)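 Single-concentration test at 50 µg/mL (119 µM) by resazurin microplate assay on human KB (oral epidermoid carcinoma) or MCF-7 (breast cancer) cells, with doxorubicin hydrochloride as the reference standard.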

For experiment [5], the system named is KB. The experiment is described as follows: Cytotoxicity against human KB cells at 50 ug/ml by resazurin microplate assay. Type of experiment: functional, cell-based. In outline: as §2
A further experiment relates to Vero. Nature of the experiment: Cytotoxicity against african freen monkey Vero cells by green fluorescent protein microplate assay. Particulars: Chlorocebus sabaeus.

For the compound `CCC(/C=C/C=C/C=C/C(=O)c1c(O)c([C@]2(O)CC[C@@H](O)CC2)c[nH]c1=O)CO` (stereo not given in full), the result in the experiment with NCI-H187, in the experiment with KB [1] and in the experiment with MCF7 [2] was inactive.

As to `C[C@H]1[C@@H](O)O[C@@H]2O[C@@]3(C)CC[C@H]4[C@H](C)CC[C@@H]1[C@@]24OO3` [ARTENIMOL], in the experiment on Plasmodium falciparum, the IC50 was found to be 0.004 µM.

As for `CCC(/C=C/C=C/C=C/C(O)=C1\C(=O)NC(Cc2ccc(O)cc2)C1=O)CO` (stereo not given) [TORRUBIELLONE D], the result in the experiment with NCI-H187 and in the experiment with MCF7 [2] was inactive. In the experiment on KB [1], the IC50 stood at 44 µM.

For the compound `CCC(/C=C/C=C/C=C/C(=O)c1c(O)c([C@]2(O)CC[C@@H](O)CC2)cn(O)c1=O)CO` (stereo not given in full) [TORRUBIELLONE A], the IC50 with Plasmodium falciparum came out at 8.1 µM; in the experiment on NCI-H187 it was 69 µM; with Vero it was 87 µM. Besides, the outcome (in experiment [3]; with MCF7 [4]; in the experiment on KB [5]) was inactive.

For the compound `COc1cccc2c1C(=O)c1c(O)c3c(c(O)c1C2=O)C[C@@](O)(C(=O)CO)C[C@@H]3O[C@H]1C[C@H](N)[C@H](O)[C@H](C)O1` [DOXORUBICIN], the IC50 with NCI-H187 amounted to 0.098 µM; in the experiment on KB [1], 0.37 µM.

The IC50 is the concentration needed to halve the response being measured.

The values above are taken from ChEMBL document CHEMBL1649361, “Pyridone and tetramic acid alkaloids from the spider pathogenic fungus Torrubiella sp. BCC 2165” (J Nat Prod, 2010).
